The results in this text go back to ChEMBL document CHEMBL5113496, “A systematic exploration of boceprevir-based main protease inhibitors as SARS-CoV-2 antivirals” (Eur J Med Chem, 2022).

pEC50: −log10 of the molar value.

Data set [1] relates to SARS-CoV-2. Briefly: Antiviral activity against SARS-CoV2 USA-WA1/2020 infected in African green monkey Vero E6 cells assessed as reduction in viral plaques incubated for 3 days by plaque reduction neutralization test. In kind it is functional, organism-based. To be noted: Severe acute respiratory syndrome coronavirus 2, USA-WA1/2020, Vero C1008, 72 h.
Data set [2] concerns SARS-CoV-2. Briefly: Antiviral activity against SARS-CoV2 Delta infected in African green monkey Vero E6 cells assessed as reduction in viral plaques incubated for 3 days by plaque reduction neutralization test. In kind it is functional, organism-based. To be noted: Severe acute respiratory syndrome coronavirus 2, Delta, Vero C1008, 72 h.
For data set [3], the system named is SARS-CoV-2. Briefly: Antiviral activity against SARS-CoV2 Beta infected in African green monkey Vero E6 cells assessed as reduction in viral plaques incubated for 3 days by plaque reduction neutralization test. In kind it is functional, organism-based. To be noted: Severe acute respiratory syndrome coronavirus 2, Beta, Vero C1008, 72 h.
The nature of data set [4]: Cytotoxicity against HEK293T/17 cells assessed as inhibition of cell growth incubated for 48 hrs by MTT assay. To be noted: human, hek293t/17, 48 h. The data set is classed as toxicity, cell-based. The essentials:
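293T cells seeded and held 24 h at 37 °C, 5% CO2, then exposed in triplicate for 48 h to a range of compound concentrations. Compounds were taken from DMSO stocks and diluted in culture medium. Viability was read by MTT. CC50 was taken from normalised % viability plotted against log10 concentration.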

In the case of `C[C@@H](OC(C)(C)C)[C@H](NC(=O)OCc1ccccc1)C(=O)N1C[C@H]2[C@@H]([C@H]1C(=O)N[C@H](C=O)C[C@@H]1CCNC1=O)C2(C)C`, the negative-log EC50 (pEC50) is 5.97 with SARS-CoV-2 [1], 6.12 in the data set with SARS-CoV-2 [2] and 5.64 with SARS-CoV-2 [3]. The cytotoxic concentration (CC50) in data set [4] amounted to 163000 nM.
In the same order, the values of `CC(C)(C)[C@H](NC(=O)OCc1ccccc1)C(=O)N1C[C@H]2[C@@H]([C@H]1C(=O)N[C@H](C=O)C[C@@H]1CCNC1=O)C2(C)C` are 5.53, 5.98, 6.07 and 144000 nM.
Consider `CC(C)(C)OC(=O)N[C@H](C(=O)N1C[C@H]2[C@@H]([C@H]1C(=O)N[C@H](C=O)C[C@@H]1CCNC1=O)C2(C)C)C(C)(C)C`, for which the figures for the negative-log EC50 (pEC50) in the data set with SARS-CoV-2 [1] and with SARS-CoV-2 [2] were 6.21 and 6.00, respectively. Also, the CC50 in data set [4] turned out to be 34200 nM.
